Reference: ChEMBL document CHEMBL3243954 (J Med Chem, 1979)

Key:
[1] = Drug metabolism in mouse liver microsomes assessed as rate of esterase-mediated compound hydrolysis measured per mg of protein by pH stat based titrimetric analysis; format: ADME
Mus musculus [2] = species on record: Mus musculus; assay: Ratio of ED50 for muscle relaxant activity in mouse to ED50 for antimetrazol activity in mouse measured after 30 mins
Mus musculus [3] = assay: Muscle relaxant activity in iv dosed mouse after 60 mins by rotarod test; format: ADME, organism-based; conditions: in vivo, 1 h
Mus musculus [4] = assay: Antimetrazol activity in iv dosed mouse assessed as inhibition of metrazol-induced tonic-extensor seizures administered 30 mins prior to metrazol challenge; format: functional; conditions: Mus musculus, iv; read-out: ED50
Method in brief: (§1)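 Mice dosed iv with the ester in aqueous solution containing under 10% chremofor. Metrazol 125 mg/kg sc was given 30 or 60 min after the ester. ED50 is the dose preventing tonic-extensor seizures in 50% of mice, derived by probit analysis.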

Mus musculus [5] = assay: Muscle relaxant activity in iv dosed mouse after 30 mins by rotarod test; format: ADME, organism-based; conditions: in vivo, 0.5 h
Mus musculus [6] = species on record: Mus musculus; assay: Ratio of ED50 for muscle relaxant activity in mouse to ED50 for antimetrazol activity in mouse measured after 60 mins
Mus musculus [7] = assay: Antimetrazol activity in iv dosed mouse assessed as inhibition of metrazol-induced tonic-extensor seizures administered 60 mins prior to metrazol challenge; format: functional; conditions: Mus musculus, iv; read-out: ED50; method in brief: as §1
esterase = assay: Drug metabolism in mouse liver microsomes assessed as rate of esterase-mediated compound hydrolysis by pH stat based titrimetric analysis; format: ADME; conditions: liver microsomes
Brain [8] = assay: Drug uptake albino mouse brain at 10 mg equivalent of oxazepam/kg, iv after 10 mins measured per gm of tissue by thin-layer chromatography; format: ADME, organism-based; conditions: in vivo
Brain [9] = assay: Drug uptake albino mouse brain at 10 mg equivalent of oxazepam/kg, iv after 30 mins measured per gm of tissue by thin-layer chromatography; format: ADME, organism-based; conditions: in vivo, 0.5 h
Brain [10] = assay: Drug uptake albino mouse brain at 10 mg equivalent of oxazepam/kg, iv after 120 mins measured per gm of tissue by thin-layer chromatography; format: ADME, organism-based; conditions: in vivo, 2 h
[11] = Retardation factor, Rm of the compound by thin-layer chromatography; format: physicochemical
Brain [12] = assay: Drug uptake albino mouse brain at 10 mg equivalent of oxazepam/kg, iv after 20 mins measured per gm of tissue by thin-layer chromatography; format: ADME, organism-based; conditions: in vivo
Brain [13] = assay: Drug uptake albino mouse brain at 10 mg equivalent of oxazepam/kg, iv after 240 mins measured per gm of tissue by thin-layer chromatography; format: ADME, organism-based; conditions: in vivo, 4 h
Brain [14] = assay: Drug uptake albino mouse brain at 10 mg equivalent of oxazepam/kg, iv after 1 min measured per gm of tissue by thin-layer chromatography; format: ADME, organism-based; conditions: in vivo
Brain [15] = assay: Drug uptake albino mouse brain at 10 mg equivalent of oxazepam/kg, iv after 5 mins measured per gm of tissue by thin-layer chromatography; format: ADME, organism-based; conditions: in vivo
Brain [16] = assay: Drug uptake albino mouse brain at 10 mg equivalent of oxazepam/kg, iv after 60 mins measured per gm of tissue by thin-layer chromatography; format: ADME, organism-based; conditions: in vivo, 1 h
Brain [17] = assay: Drug uptake albino mouse brain at 10 mg equivalent of oxazepam/kg, iv after 3 mins measured per gm of tissue by thin-layer chromatography; format: ADME, organism-based; conditions: in vivo, 0.05 h
Brain [18] = assay: Drug uptake albino mouse brain at 10 mg equivalent of oxazepam/kg, iv after 6 mins measured per gm of tissue by thin-layer chromatography; format: ADME, organism-based; conditions: in vivo, 0.1 h
Brain [19] = assay: Drug uptake albino mouse brain at 10 mg equivalent of oxazepam/kg, iv after 12 mins measured per gm of tissue by thin-layer chromatography; format: ADME, organism-based; conditions: in vivo, 0.2 h
Brain [20] = assay: Drug uptake albino mouse brain at 10 mg equivalent of oxazepam/kg, iv after 40 mins measured per gm of tissue by thin-layer chromatography; format: ADME, organism-based; conditions: in vivo

SMILES | Vmax [1] [nmol/min] | Ratio ED50 (Mus musculus [2]) | ED50 (Mus musculus [3]) [mg/kg] | ED50 (Mus musculus [4]) [mg/kg] | ED50 (Mus musculus [5]) [mg/kg] | Ratio ED50 (Mus musculus [6]) | ED50 (Mus musculus [7]) [mg/kg] | further results
CCC(CC)C(=O)OC1N=C(c2ccccc2)c2cc(Cl)ccc2NC1=O (stereo not drawn) | 1.4 | 10 | 3.42 | 0.28 | 2.8 | 10.4 | 0.33 | –
CC(=O)OC1N=C(c2ccccc2)c2cc(Cl)ccc2NC1=O (stereo not drawn) | 323 | 2.6 | 1.2 | 0.38 | 0.97 | 3.6 | 0.33 | –
CCC(=O)OC1N=C(c2ccccc2)c2cc(Cl)ccc2NC1=O (stereo not drawn) | 139 | 34.2 | 4.4 | 0.13 | 4.45 | 13.8 | 0.32 | –
CCCC(=O)OC1N=C(c2ccccc2)c2cc(Cl)ccc2NC1=O (stereo not drawn) | 88 | 9.1 | 3.28 | 0.29 | 2.64 | 10.3 | 0.32 | –
CC(C)C(=O)OC1N=C(c2ccccc2)c2cc(Cl)ccc2NC1=O (stereo not drawn) | 131 | 4.8 | 2.67 | 0.51 | 2.45 | 8.1 | 0.33 | –
COC(=O)CCC(=O)OC1N=C(c2ccccc2)c2cc(Cl)ccc2NC1=O (stereo not drawn) | 125 | – | – | – | – | – | – | –
O=C(CCCc1ccccc1)OC1N=C(c2ccccc2)c2cc(Cl)ccc2NC1=O (stereo not drawn) | 1.5 | – | – | – | – | – | – | Km (esterase): 9.5 µM
O=C(CCc1ccccc1)OC1N=C(c2ccccc2)c2cc(Cl)ccc2NC1=O (stereo not drawn) | 7.9 | 5.8 | 3.56 | 0.44 | 2.57 | 11.5 | 0.31 | Km (esterase): 9.7 µM
CC(=O)OC1N=C(c2ccccc2)c2cc(Cl)ccc2N[14C]1=O (stereo not drawn) | – | – | – | – | – | – | – | Drug uptake (Brain [8]): 59.5 nmol; Drug uptake (Brain [9]): 40.3 nmol; Drug uptake (Brain [10]): 33 nmol; Rm [11]: -0.15; Drug uptake (Brain [12]): 49.2 nmol; Drug uptake (Brain [13]): 11 nmol; Drug uptake (Brain [14]): 29.9 nmol; Drug uptake (Brain [15]): 47.5 nmol; Drug uptake (Brain [16]): 46.6 nmol; Drug uptake (Brain [17]): 39.4 nmol
CCC(=O)OC1N=C(c2ccccc2)c2cc(Cl)ccc2N[14C]1=O (stereo not drawn) | – | – | – | – | – | – | – | Drug uptake (Brain [18]): 24.2 nmol; Drug uptake (Brain [19]): 30.8 nmol; Drug uptake (Brain [20]): 33 nmol; Rm [11]: -0.03; Drug uptake (Brain [12]): 41.7 nmol; Drug uptake (Brain [14]): 12.6 nmol; Drug uptake (Brain [17]): 17.5 nmol
